Data reported in ChEMBL document CHEMBL1130342, “Synthesis and evaluation of 2-(arylamino)imidazoles as alpha 2-adrenergic agonists” (J Med Chem, 1997).

How the values were obtained:
[1] = biological target: T1, Alpha-2B adrenergic receptor (Rattus norvegicus) (UniProt P19328); assay: Intrinsic activity relative to Norepinephrine at Alpha-2B adrenergic receptor from CHO-RNG cells; assay type: cell-based
T1 sequence (whole entry): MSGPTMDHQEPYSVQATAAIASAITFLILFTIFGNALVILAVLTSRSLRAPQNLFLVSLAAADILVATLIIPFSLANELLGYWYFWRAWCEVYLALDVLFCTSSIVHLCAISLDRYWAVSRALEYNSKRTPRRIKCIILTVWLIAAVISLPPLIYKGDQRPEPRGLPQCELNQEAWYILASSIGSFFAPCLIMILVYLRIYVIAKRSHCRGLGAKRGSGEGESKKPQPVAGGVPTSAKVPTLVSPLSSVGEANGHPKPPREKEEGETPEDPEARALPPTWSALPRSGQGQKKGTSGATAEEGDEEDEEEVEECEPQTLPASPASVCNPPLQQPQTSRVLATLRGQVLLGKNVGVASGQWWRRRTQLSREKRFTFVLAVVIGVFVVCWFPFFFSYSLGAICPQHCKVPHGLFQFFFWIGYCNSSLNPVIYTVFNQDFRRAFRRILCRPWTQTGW
How it was run: (§1)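 Functional agonist response measured by Cytosensor microphysiometry in CHO cells expressing α2A (CHO-C10) or rat α2B (CHO-RNG) adrenoceptor.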

[2] = biological target: T2, Alpha-2B adrenergic receptor (Rattus norvegicus, UniProt P19328); assay: Effective Concentration at Alpha-2B adrenergic receptor from CHO-RNG cells; assay type: functional, cell-based; how it was run: as §1
T2 sequence (P19328 whole entry): T1 sequence (whole entry)

[3] = biological target: T3, Adrenergic receptor alpha-1 (Homo sapiens, UniProt P35348+P25100+P35368); assay: Displacement of prazosin from Alpha-1 adrenergic receptors of human cerebral cortex homogenate; assay type: tissue-based
T3 sequence (P35348 whole entry): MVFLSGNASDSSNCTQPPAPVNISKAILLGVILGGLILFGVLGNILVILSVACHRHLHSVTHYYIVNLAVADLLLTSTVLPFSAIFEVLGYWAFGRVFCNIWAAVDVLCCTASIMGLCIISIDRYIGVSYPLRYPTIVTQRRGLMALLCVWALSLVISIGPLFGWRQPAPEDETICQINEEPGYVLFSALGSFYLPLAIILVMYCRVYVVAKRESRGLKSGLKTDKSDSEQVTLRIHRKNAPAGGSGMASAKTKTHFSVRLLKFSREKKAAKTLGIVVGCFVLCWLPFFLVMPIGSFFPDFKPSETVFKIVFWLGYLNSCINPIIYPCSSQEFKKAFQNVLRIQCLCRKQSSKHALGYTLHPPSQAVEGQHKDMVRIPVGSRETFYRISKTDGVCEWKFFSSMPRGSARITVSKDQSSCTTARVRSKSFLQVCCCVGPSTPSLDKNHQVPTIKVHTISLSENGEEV
T3 sequence (P25100 whole entry): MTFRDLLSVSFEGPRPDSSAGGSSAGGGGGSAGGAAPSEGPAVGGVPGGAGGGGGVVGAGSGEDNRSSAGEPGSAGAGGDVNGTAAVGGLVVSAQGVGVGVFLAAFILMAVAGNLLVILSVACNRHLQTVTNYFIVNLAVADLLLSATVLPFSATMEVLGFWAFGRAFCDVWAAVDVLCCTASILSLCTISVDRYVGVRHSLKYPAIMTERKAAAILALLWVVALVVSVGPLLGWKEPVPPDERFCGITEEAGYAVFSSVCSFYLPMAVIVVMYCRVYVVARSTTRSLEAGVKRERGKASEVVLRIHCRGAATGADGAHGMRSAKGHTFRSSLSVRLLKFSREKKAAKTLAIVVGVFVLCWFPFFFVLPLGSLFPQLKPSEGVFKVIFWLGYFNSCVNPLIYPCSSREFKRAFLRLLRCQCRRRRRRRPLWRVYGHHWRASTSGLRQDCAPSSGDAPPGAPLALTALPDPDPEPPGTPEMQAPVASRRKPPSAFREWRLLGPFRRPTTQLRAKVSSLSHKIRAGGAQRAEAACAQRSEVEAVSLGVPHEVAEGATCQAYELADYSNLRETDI
T3 sequence (P35368 whole entry): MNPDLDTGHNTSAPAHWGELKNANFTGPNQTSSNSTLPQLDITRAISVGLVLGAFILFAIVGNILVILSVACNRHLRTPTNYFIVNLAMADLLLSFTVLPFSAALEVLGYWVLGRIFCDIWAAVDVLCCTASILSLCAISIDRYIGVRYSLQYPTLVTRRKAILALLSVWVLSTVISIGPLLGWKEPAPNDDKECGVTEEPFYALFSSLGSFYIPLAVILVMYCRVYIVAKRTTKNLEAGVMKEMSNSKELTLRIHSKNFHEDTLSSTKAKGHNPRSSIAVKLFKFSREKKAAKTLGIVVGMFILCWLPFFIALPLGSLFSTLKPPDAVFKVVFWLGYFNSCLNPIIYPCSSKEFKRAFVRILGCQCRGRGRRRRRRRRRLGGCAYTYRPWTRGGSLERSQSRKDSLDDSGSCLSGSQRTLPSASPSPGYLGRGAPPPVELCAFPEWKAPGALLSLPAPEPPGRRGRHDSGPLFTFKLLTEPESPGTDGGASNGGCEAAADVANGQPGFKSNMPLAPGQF
How it was run: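 Membranes from human cerebral cortex, giving a mixed α1 subtype population; affinity from competition against radiolabeled prazosin; nonlinear least-squares curve fitting; at least three separate determinations.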

[4] = biological target: T4, Alpha-2C adrenergic receptor (Homo sapiens, UniProt P18825); assay: Effective concentration at Alpha-2C adrenergic receptor from CHO-C4 cells; assay type: functional, cell-based
T4 sequence (P18825 whole entry): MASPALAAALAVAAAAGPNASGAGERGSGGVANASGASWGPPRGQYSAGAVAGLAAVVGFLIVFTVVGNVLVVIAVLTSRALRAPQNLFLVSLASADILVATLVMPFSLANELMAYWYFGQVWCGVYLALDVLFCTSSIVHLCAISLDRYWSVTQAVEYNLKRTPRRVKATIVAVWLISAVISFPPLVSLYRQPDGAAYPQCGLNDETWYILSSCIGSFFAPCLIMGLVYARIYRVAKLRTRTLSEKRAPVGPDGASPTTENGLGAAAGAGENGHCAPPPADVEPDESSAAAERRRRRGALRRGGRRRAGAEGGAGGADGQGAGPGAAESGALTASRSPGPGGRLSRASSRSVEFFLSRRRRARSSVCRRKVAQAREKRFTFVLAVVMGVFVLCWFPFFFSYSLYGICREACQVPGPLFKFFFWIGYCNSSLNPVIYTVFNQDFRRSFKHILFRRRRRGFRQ
How it was run: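 Functional agonist assay in CHO cells expressing the human α2C-adrenoceptor (CHO-C4). Responses were read on a Cytosensor microphysiometer.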

[5] = biological target: T5, Alpha-2A adrenergic receptor (Homo sapiens, UniProt P08913); assay: Effective concentration at Alpha-2A adrenergic receptor from CHO-C10 cells; assay type: functional, cell-based; how it was run: as §1
T5 sequence (P08913 whole entry): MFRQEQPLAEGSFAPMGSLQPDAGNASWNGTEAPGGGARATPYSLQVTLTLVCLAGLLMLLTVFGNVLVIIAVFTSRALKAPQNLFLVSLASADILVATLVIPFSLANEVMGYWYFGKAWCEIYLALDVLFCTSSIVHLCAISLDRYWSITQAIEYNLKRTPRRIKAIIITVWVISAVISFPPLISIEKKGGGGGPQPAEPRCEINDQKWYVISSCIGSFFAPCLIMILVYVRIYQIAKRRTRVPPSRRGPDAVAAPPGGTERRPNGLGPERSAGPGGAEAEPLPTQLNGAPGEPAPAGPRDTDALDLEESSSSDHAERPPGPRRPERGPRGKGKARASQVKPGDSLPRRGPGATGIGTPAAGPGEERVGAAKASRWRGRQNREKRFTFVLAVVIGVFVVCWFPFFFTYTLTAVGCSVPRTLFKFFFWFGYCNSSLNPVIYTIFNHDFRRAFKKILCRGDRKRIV

[6] = biological target: T4, Alpha-2C adrenergic receptor; assay: Displacement of rauwolscine from human Alpha-2C adrenergic receptor expressed in CHO cells; assay type: cell-based
How it was run: (§2)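 Membranes of CHO cells expressing human α2A (CHO-C10), human α2C (CHO-C4) or rat α2B (CHO-RNG) receptor; competition against radiolabeled rauwolscine; affinity constants by nonlinear least-squares curve fitting; at least three separate determinations.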

[7] = biological target: T2, Alpha-2B adrenergic receptor; assay: Displacement of rauwolscine from rat Alpha-2B adrenergic receptor expressed in CHO cells; assay type: cell-based; how it was run: as §2
[8] = biological target: T5, Alpha-2A adrenergic receptor; assay: Displacement of rauwolscine from human Alpha-2A adrenergic receptor expressed in CHO cells; assay type: cell-based; how it was run: as §2
[9] = biological target: T6, Alpha-2A adrenergic receptor (Homo sapiens) (UniProt P08913); assay: Intrinsic activity relative to Norepinephrine at Alpha-2A adrenergic receptor from CHO-C10 cells; assay type: cell-based; how it was run: as §1
T6 sequence (whole entry): T5 sequence (P08913 whole entry)

[10] = biological target: T7, Alpha-2C adrenergic receptor (Homo sapiens) (UniProt P18825); conditions: CHO-C4
T7 sequence (whole entry): T4 sequence (P18825 whole entry)

Row | Structure (SMILES) | IA [1] | EC50 [2] | Ki [3] | EC50 [4] | EC50 [5] | Ki [6] | Ki [7] | Ki [8] | IA [9] | IA [10]
1 | COc1c(C(C)(C)C)cc(C)c(Nc2ncc[nH]2)c1C | 0.65 | 1100 nM | 4200 nM | > 5000 nM | > 5000 nM |  |  |  |  | 
2 | Cc1c(Nc2ncc[nH]2)ccc2nccnc12 |  |  | > 28000 nM |  |  | 340 nM | 1200 nM |  |  | 
3 | COc1ccc(Nc2ncc[nH]2)c(C)c1OC |  |  | 6600 nM |  |  | 1500 nM | 2500 nM | 130 nM |  | 
4 | Brc1c(NC2=NCCN2)ccc2nccnc12 [BRIMONIDINE] | 0.89 |  | 1800 nM |  |  |  |  |  | 0.91 | 0.82
5 | c1c[nH]c(Nc2ccc3nccnc3c2)n1 |  |  | > 100000 nM |  |  | 8800 nM | 9300 nM | 3100 nM |  | 
6 | Brc1ccccc1Nc1ncc[nH]1 |  |  | 11000 nM |  |  |  | 1500 nM | 210 nM |  | 
7 | COc1ccc(Nc2ncc[nH]2)c(C)c1 |  |  | 8400 nM |  |  |  |  |  |  | 
8 | COc1cc(C)c(Nc2ncc[nH]2)cc1C(C)(C)C |  |  | 16000 nM |  |  | 290 nM | 380 nM | 39 nM |  | 
9 | Cc1c(Nc2ncc[nH]2)ccc2c1OCCO2 | 1 | 41 nM | 2100 nM | 6.6 nM | 8.7 nM |  |  |  | 0.89 | 0.5
10 | Cc1c(Nc2ncc[nH]2)ccc2c1NCCO2 | 0.88 | 470 nM | 16000 nM | 110 nM | 124 nM |  | 421 nM | 6 nM | 0.49 | 0.64
11 | Clc1cccc(Cl)c1Nc1ncc[nH]1 |  |  | 6000 nM |  |  | 1100 nM |  |  |  | 
12 | c1c[nH]c(Nc2ccc3[nH]cnc3c2)n1 |  |  | 24000 nM |  |  | 400 nM | 640 nM | 76 nM |  | 
13 | Brc1c(Nc2ncc[nH]2)ccc2nccnc12 |  |  | > 100000 nM |  |  | > 10000 nM | > 10000 nM |  |  | 
